Data on four compounds can be found in ChEMBL document CHEMBL4834438, “Synthesis and Biological Activity of Triterpene-Coumarin Conjugates” (J Nat Prod, 2021).

The subject of test [1] is HT-29. Put plainly: Induction of apoptosis in human HT-29 cells assessed as necrotic cells at IC50 concentrations measured after 72 hrs by Annexin V-FITC/Propidium iodide staining based FACS cytometry analysis. It counts as functional. The method, boiled down: (§1)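 Seeding in 24-well plates was 5 × 10^4 B16–F10, 6 × 10^4 HT29 or 15 × 10^4 Hep G2 per well, followed by 24 h growth. Cells were treated in triplicate for 72 h at the respective IC50. Harvested cells went into HEPES binding buffer (pH 7.4, 140 mM NaCl, 2.5 mM CaCl2), with Annexin V-FITC added for 15 min at room temperature in the dark, then PI just before FACScan. About 10 × 10^3 cells were counted per sample. Results are mean ± SEM, relative to untreated control.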

For test [2], the system named is B16-F10. As to the kind of experiment: Cell cycle arrest in mouse B16-F10 cells assessed as decrease in cells accumulation in S phase at IC50 concentrations measured after 72 hrs by Propidium iodide staining based FACS cytometry analysis. It counts as functional. Also noted: scale not given: the % may be the effect or the level left. The method, boiled down:
(§2)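 Cells were seeded in 24-well plates (5 × 10^4 B16–F10 or 6 × 10^4 HT29 per well) and grown 24 h in DMEM with 10% FCS and 2 mM glutamine at 37 °C, 5% CO2. They were then exposed 72 h at the cancer-line IC50, washed in PBS, trypsinized and taken up in TBS, then in Vindelov buffer (RNase, PI, pH 8). Cells were kept on ice and given extra PI before reading. About 10 × 10^3 cells were read per run by FACS at 488 nm. Three experiments, two replicates each, reported as mean ± SEM.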

Test [3] concerns HepG2. As to the kind of experiment: Induction of apoptosis in human HepG2 cells assessed as total apoptosis at IC50 concentrations measured after 72 hrs by Annexin V-FITC/Propidium iodide staining based FACS cytometry analysis. It counts as functional. The method, boiled down:
as §1

The test system of test [4] is B16-F10. Put plainly: Induction of apoptosis in mouse B16-F10 cells assessed as necrotic cells at IC50 concentrations measured after 72 hrs by Annexin V-FITC/Propidium iodide staining based FACS cytometry analysis. It counts as functional. The method, boiled down: as §1
Test [5] concerns HT-29. Put plainly: Cell cycle arrest in human HT-29 cells assessed as decrease in cells accumulation in S phase at IC50 concentrations measured after 72 hrs by Propidium iodide staining based FACS cytometry analysis. The format is functional. The arrangement: scale not given: the % may be the effect or the level left. The method, boiled down:
as §2

In test [6] the test system is B16-F10. As to the kind of experiment: Induction of apoptosis in mouse B16-F10 cells assessed as total apoptosis at IC50 concentrations measured after 72 hrs by Annexin V-FITC/Propidium iodide staining based FACS cytometry analysis. The format is functional. The method, boiled down:
as §1

The test system of test [7] is B16-F10. As to the kind of experiment: Induction of mitochondrial membrane potential loss in mouse B16-F10 cells assessed as fluorescence intensity at IC50 concentration measured after 72 hrs by rhodamine 123 staining based FACScan flow cytometry. It counts as functional, cell-based. The method, boiled down: (§3)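 The medium was then renewed with dihydrorhodamine, which oxidizes to Rh123, for 1 h at 37 °C in 5% CO2. Cells were washed and resuspended in PBS, and fluorescence was read by FACScan (excitation 500, emission 536 nm). Three experiments, two replicates each, reported as mean ± SEM.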
For orientation: A flow cytometer gives signals particle by particle.

Test [8] deals with HT-29. As to the kind of experiment: Induction of mitochondrial membrane potential loss in human HT-29 cells assessed as fluorescence intensity at IC50 concentration measured after 72 hrs by rhodamine 123 staining based FACScan flow cytometry. The format is functional, cell-based. The method, boiled down: as §3
The test system of test [9] is HepG2. Put plainly: Induction of mitochondrial membrane potential loss in human HepG2 cells assessed as fluorescence intensity at IC50 concentration measured after 72 hrs by rhodamine 123 staining based FACScan flow cytometry. The format is functional, cell-based. The method, boiled down:
as §3

In test [10] the test system is HepG2. As to the kind of experiment: Induction of apoptosis in human HepG2 cells assessed as necrotic cells at IC50 concentrations measured after 72 hrs by Annexin V-FITC/Propidium iodide staining based FACS cytometry analysis. It counts as functional. The method, boiled down: as §1
The subject of test [11] is HT-29. As to the kind of experiment: Induction of apoptosis in human HT-29 cells assessed as total apoptosis at IC50 concentrations measured after 72 hrs by Annexin V-FITC/Propidium iodide staining based FACS cytometry analysis. The format is functional. The method, boiled down:
as §1

For test [12], the system named is B16-F10. Put plainly: Cell cycle arrest in mouse B16-F10 cells assessed as increase in cells accumulation in G0/G1 phase at IC50 concentrations measured after 72 hrs by Propidium iodide staining based FACS cytometry analysis. The format is functional. The method, boiled down:
as §2

Test [13] has as its system HT-29. Put plainly: Cell cycle arrest in human HT-29 cells assessed as increase in cells accumulation in G0/G1 phase at IC50 concentrations measured after 72 hrs by Propidium iodide staining based FACS cytometry analysis. The format is functional. The method, boiled down:
as §2

The source made the active and inactive calls. The rule behind the calls is not given here.

In the case of `CC1(C)CC[C@]2(C(=O)NCCCNC(=O)Cc3cc(=O)oc4cc(O)ccc34)CC[C@]3(C)C(=CC[C@@H]4[C@@]5(C)C[C@@H](O)[C@H](O)C(C)(C)[C@@H]5CC[C@]43C)[C@@H]2C1`, the Activity turned out to be 5% in test [1]; 10% in test [2]; 40% in test [3]; 5% in test [4]; 10% in [5]; 85% in [6]. Besides, the Activity in [10] stood at 5%. Moreover, the outcome in test [7] and in [8] was inactive. Moreover, the outcome in test [9] was Active.

For the compound `CC1(C)CC[C@]2(C(=O)NCCCNC(=O)/C=C/c3ccc(O)cc3)CC[C@]3(C)C(=CC[C@@H]4[C@@]5(C)C[C@@H](O)[C@H](O)C(C)(C)[C@@H]5CC[C@]43C)[C@@H]2C1`, the Activity was 5% in [1]; 10% in test [2]; 76% in [3]; 5% in test [4]; 10% in test [5]; 40% in [6]. For the same compound, the Activity in test [10] amounted to 5%; in test [11], 40%. Also, the outcome in [7] and in [8] was inactive. Besides, the outcome in test [9] was Active.

As to `CC1(C)CC[C@]2(C(=O)O)CC[C@]3(C)C(=CC[C@@H]4[C@@]5(C)C[C@@H](OC(=O)c6cc7ccccc7oc6=O)[C@H](OC(=O)c6cc7ccccc7oc6=O)C(C)(C)[C@@H]5CC[C@]43C)[C@@H]2C1`, the Activity in test [1] amounted to 5%; in test [2], 10%; in test [3] it was 40%; in [4] it was 5%; in [5], 10%; in test [10], 5%. Moreover, in [11], the Activity was determined as 58%. Moreover, the outcome in [7] and in test [8] was inactive. The result in test [9] was Active.

Turning to `CC1(C)CC[C@]2(C(=O)NCCCNC(=O)c3cc4ccccc4oc3=O)CC[C@]3(C)C(=CC[C@@H]4[C@@]5(C)C[C@@H](O)[C@H](O)C(C)(C)[C@@H]5CC[C@]43C)[C@@H]2C1`, the Activity in test [1] came to 5%; in test [2], 10%; in test [4], 5%; in test [5], 10%; in test [10], 5%. Moreover, the outcome in [7], in [8], in [12] and in test [13] was inactive. Besides, the result in test [9] was Active.
